In ChEMBL document CHEMBL4622936, “Discovery of the potent non-steroidal glucocorticoid receptor modulator BAY 1003803 as clinical candidate” (Bioorg Med Chem Lett, 2020):

Columns and labels:
[1] = Inhibition of collagenase (unknown origin) transfected in human HeLa cells by luciferase reporter gene assay; assay type: cell-based
[2] = Lipophilicity, logP of compound; assay type: physicochemical; conditions: octanol/water
THP-1 [3] = assay: Immunomodulatory activity in human THP1 cells assessed as reduction in LPS-induced IL-8 production; assay type: functional, cell-based
Procedure, shortened: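 Human promyeloid THP-1 cells were stimulated with lipopolysaccharide to induce IL-8 synthesis, and inhibition of IL-8 production by the test compound was measured.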

HeLa = assay: Inhibition of collagenase (unknown origin) transfected in human HeLa cells by luciferase reporter gene assay relative to control; assay type: cell-based
THP-1 [4] = assay: Immunomodulatory activity in human THP1 cells assessed as reduction in LPS-induced IL-8 production relative to control; assay type: functional
PBMC [5] = assay: Inhibition of LPS-induced TNFalpha release in human PBMC cells relative to control; assay type: functional
PBMC [6] = assay: Inhibition of PHA-induced IL2 release in human PBMC cells relative to control; assay type: functional
PBMC [7] = assay: Inhibition of PHA-induced IFNgamma release in human PBMC cells; assay type: functional, cell-based
Procedure, shortened: (§1)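 Primary human peripheral blood mononuclear cells were stimulated with LPS (IL-12p40, TNFα) or PHA (IFNγ, IL-2, IL-4). Cytokine release was measured with test compound, and clobetasol and dexamethasone were run in parallel as reference glucocorticoids.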

PBMC [8] = assay: Inhibition of PHA-induced IFNgamma release in human PBMC cells relative to control; assay type: functional
PBMC [9] = assay: Inhibition of PHA-induced IL4 release in human PBMC cells; assay type: functional, cell-based; procedure, shortened: as §1
PBMC [10] = assay: Inhibition of LPS-induced IL12p40 release in human PBMC cells; assay type: functional, cell-based; procedure, shortened: as §1
PBMC [11] = assay: Inhibition of LPS-induced TNFalpha release in human PBMC cells; assay type: functional, cell-based; procedure, shortened: as §1
PBMC [12] = assay: Inhibition of PHA-induced IL4 release in human PBMC cells relative to control; assay type: functional
PBMC [13] = assay: Inhibition of PHA-induced IL2 release in human PBMC cells; assay type: functional, cell-based; procedure, shortened: as §1
PBMC [14] = assay: Inhibition of LPS-induced IL12p40 release in human PBMC cells relative to control; assay type: functional
[15] = Mutagenicity in Salmonella typhimurium by Ames test; assay type: toxicity; conditions: salmonella enterica subsp. enterica serovar typhimurium

Structure (SMILES) | EC50 [1] | logP [2] | IC50 (THP-1 [3]) | Emax (HeLa) | Emax (THP-1 [4]) | further results
COc1ccc([C@H](Nc2cccc3nc(C)ccc23)[C@](O)(CC#N)C(F)(F)F)c(Cl)c1F | 1.58 nM | 3.4 | 1.26 nM | 80% | 83% | 
COC[C@@](O)([C@@H](Nc1cccc2nc(C)ccc12)c1ccc(OC)c(F)c1Cl)C(F)(F)F | 1.58 nM | 3.8 | 0.2 nM | 80% | 97% | 
CCSC[C@@](O)([C@@H](Nc1cccc2nc(C)ccc12)c1ccc(OC)cc1F)C(F)(F)F | 5.01 nM | 4.4 | 5.01 nM | 63% | 85% | 
C[C@@H]1C[C@H]2[C@@H]3CCC4=CC(=O)C=C[C@]4(C)[C@@]3(F)[C@@H](O)C[C@]2(C)[C@@]1(O)C(=O)CO [DEXAMETHASONE] | 7.94 nM |  | 2.51 nM | 100% | 100% | Efficacy (PBMC [5]): 100%; Efficacy (PBMC [6]): 100%; IC50 (PBMC [7]): 3.8 nM; Efficacy (PBMC [8]): 100%; IC50 (PBMC [9]): 2.3 nM; IC50 (PBMC [10]): 4.3 nM; IC50 (PBMC [11]): 6.4 nM; Efficacy (PBMC [12]): 100%; IC50 (PBMC [13]): 4.6 nM; Efficacy (PBMC [14]): 100%
CC[C@H]1c2c(cc(F)c(F)c2O)[C@H](Nc2cccc3[nH]c(=O)ccc23)[C@@](O)(C(F)(F)F)C1OC (stereo partly specified) | 10 nM | 3.1 | 6.31 nM | 29% | 78% | 
CCSC[C@@](O)([C@@H](Nc1cccc2nc(C)ccc12)c1ccc(OC)c(F)c1Cl)C(F)(F)F | 0.631 nM | 4.9 | 0.158 nM | 87% | 91% | 
CCSC[C@@](O)([C@@H](Nc1cc(F)cc2[nH]c(=O)ccc12)c1ccc(OC)c(F)c1Cl)C(F)(F)F | 3.16 nM | 4.3 | 1.58 nM | 92% | 93% | 
Nc1ccc(F)c2[nH]c(=O)ccc12 |  |  |  |  |  | Activity [15]: Toxic
CCSC[C@@](O)([C@@H](Nc1cccc2nc(C)ccc12)c1cccc(F)c1OC)C(F)(F)F | 10 nM | 4.6 | 2 nM | 47% | 69% | 
CCSC[C@@](O)([C@@H](Nc1cccc2nc(C)ccc12)c1ccc(C)cc1)C(F)(F)F | 12.6 nM | 4.8 | 2.51 nM | 66% | 87% | 
Nc1cc(F)cc2[nH]c(=O)ccc12 |  |  |  |  |  | Activity [15]: Non-Toxic
COc1ccc([C@H](Nc2cccc3nc(C)ccc23)[C@](O)(CN(C)C)C(F)(F)F)c(Cl)c1F | 39.8 nM | 5.3 | 5.01 nM | 66% | 77% | 
CCSC[C@@](O)([C@@H](Nc1cccc2nc(C)ccc12)c1ccc(Cl)c(F)c1O)C(F)(F)F | 25.1 nM | 3.4 | 20 nM | 102% | 107% | 
